Structures are written as SMILES. Calls of active or inactive are those of the source. No cut-off for these calls is given here.

The first test has as its system MCF7. Briefly: Growth inhibition in human MCF7 cells at 20 to 100 uM after 4 days by MTT assay. It is filed as functional, cell-based. An outline of the steps: (§1)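 MCF-7 cells kept in DMEM with 10% FBS, then held 3 days in phenol red-free DMEM with 5% charcoal-dextran stripped FBS. Seeded at 1.5 × 10³ cells/well for 24 h, then treated with samples for 4 days; 0.1 nM E2 and 100 nM ICI served as controls. MTT (5 mg/mL in PBS) was added for 2 h, formazan dissolved in DMSO and absorbance read. Three independent experiments, mean ± SD, Dunnett test.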
In general terms: Tetrazolium assays rely on reduction of a dye to a coloured formazan, in cell work by metabolically active cells.
With `O=c1c(-c2ccc(O)cc2)coc2cc(O)cc(O)c12`, the “growth inhibition (GI)” value is “Active”.

The subject of the next test is MCF7. Put plainly: Stimulation of growth in human MCF7 cells at 5 to 20 uM after 4 days by MTT assay. It is filed as functional, cell-based. An outline of the steps: as §1
For `O=c1c(-c2ccc(O)cc2)c[nH]c2cc(O)cc(O)c12`, the outcome was Active.
On to `Cn1cc(-c2ccc(O)cc2)c(=O)c2c(O)cc(O)cc21`, for which the result was Active.
Take `CCCn1cc(-c2ccc(O)cc2)c(=O)c2ccccc21`: the result was Active.
On to `CCn1cc(-c2ccc(O)cc2)c(=O)c2c(O)cc(O)cc21`, for which the result was Active.
Still for that read-out and setting: the value for `CCCn1cc(-c2ccc(O)cc2)c(=O)c2ccc(O)cc21` was “Active”; that for `CCn1cc(-c2ccc(O)cc2)c(=O)c2ccc(O)cc21` was “Active”.

The species entered for a further test is Homo sapiens. Briefly: Selectivity ratio of maximum inhibition of recombinant human ERbeta to maximum inhibition of recombinant human ERalpha by competitive binding assay. The method in brief: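 Competitive binding with [³H]-E2 (1 nM) for ERα and ERβ. Bound and free ligand separated by centrifugation at 12,000 × g for 2 min; supernatant radioactivity counted by liquid scintillation. Bound [³H]-E2 expressed relative to maximum receptor-bound ligand (10⁻⁷ M E2), versus 0.1% DMSO control; at least three separate experiments.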
With `O=c1c(-c2ccc(O)cc2)c[nH]c2cc(O)cc(O)c12`, the Selectivity ratio turned out to be 12.
Same read-out and setting: the value for `Cn1cc(-c2ccc(O)cc2)c(=O)c2c(O)cc(O)cc21` was 2.6; that for `CCCn1cc(-c2ccc(O)cc2)c(=O)c2c(O)cc(O)cc21` was 1.4.
On the same count and under the same terms, the value for `CCn1cc(-c2ccc(O)cc2)c(=O)c2c(O)cc(O)cc21` was 1.6.

The subject of another test is MCF7. Put plainly: Growth inhibition in human MCF7 cells at 5 to 100 uM after 4 days by MTT assay. Type of test: functional, cell-based. An outline of the steps: as §1
On to `O=c1c(-c2ccc(O)cc2)cn(Cc2ccccc2)c2cc(O)ccc12`, for which the “growth inhibition (GI)” value was “Active”.
With `CCCn1cc(-c2ccc(O)cc2)c(=O)c2c(O)cc(O)cc21`, the “growth inhibition (GI)” value is “Active”.
As to `CC(C)CCn1cc(-c2ccc(O)cc2)c(=O)c2ccc(O)cc21`, the “growth inhibition (GI)” value was “Active”.

A further test relates to CV-1. Briefly: Selectivity ratio of maximum activation of human ERbeta expressed in CV1 cells to maximum activation of human ERalpha expressed in CV1 cells. It is filed as cell-based. The method in brief:
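CV-1 cells held in phenol red-free DMEM with 5% stripped FBS for 3 days, seeded at 1.5 × 10⁵ cells/well. Next day they were co-transfected for 6 h with 30 ng hERα or hERβ plus 100 ng ERE-luciferase, with a β-galactosidase vector for normalization. Treated 24 h, then luciferase read, β-gal absorbance at 410 nm. Each subtype's activation expressed relative to maximum with 20 nM E2; at least three experiments.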
`O=c1c(-c2ccc(O)cc2)c[nH]c2cc(O)cc(O)c12`: the Selectivity ratio is 2.9.
Take `Cn1cc(-c2ccc(O)cc2)c(=O)c2c(O)cc(O)cc21`: the Selectivity ratio turned out to be 1.3.
In the case of `CCCn1cc(-c2ccc(O)cc2)c(=O)c2ccccc21`, the Selectivity ratio was 0.5.
Same read-out and setting: the value for `O=c1c(-c2ccc(O)cc2)cn(Cc2ccccc2)c2cc(O)ccc12` was 1.
Same read-out and setting: with `CCCn1cc(-c2ccc(O)cc2)c(=O)c2c(O)cc(O)cc21` the figure was 0.3; with `CCn1cc(-c2ccc(O)cc2)c(=O)c2c(O)cc(O)cc21`, 0.8; with `CC(C)CCn1cc(-c2ccc(O)cc2)c(=O)c2ccc(O)cc21`, 3.4.
Same read-out and setting: the value for `CCCn1cc(-c2ccc(O)cc2)c(=O)c2ccc(O)cc21` was 1.6; that for `O=c1c(-c2ccc(O)cc2)c[nH]c2cc(O)ccc12` was 1.3; that for `CCn1cc(-c2ccc(O)cc2)c(=O)c2ccc(O)cc21` was 2.9.
Turning to `Cn1cc(-c2ccc(O)cc2)c(=O)c2ccc(O)cc21`, the Selectivity ratio was determined as 6.4.

The next test relates to MCF7. Briefly: Stimulation of growth in human MCF7 cells at 0.1 to 20 uM after 4 days by MTT assay. It is filed as functional, cell-based. The method in brief: as §1
In the case of `O=c1c(-c2ccc(O)cc2)coc2cc(O)cc(O)c12`, the result was Active.

In another test the test system is MCF7. Briefly: Growth inhibition in human MCF7 cells at 50 to 100 uM after 4 days by MTT assay. It is filed as functional, cell-based. An outline of the steps:
as §1
As for `O=c1c(-c2ccc(O)cc2)c[nH]c2cc(O)cc(O)c12`, the “growth inhibition (GI)” value is “Active”.
The same measure, in the same setting: with `Cn1cc(-c2ccc(O)cc2)c(=O)c2c(O)cc(O)cc21` the entry was “Active”.
Take `CCCn1cc(-c2ccc(O)cc2)c(=O)c2ccccc21`: the “growth inhibition (GI)” value was “Active”.
Take `CCn1cc(-c2ccc(O)cc2)c(=O)c2c(O)cc(O)cc21`: the “growth inhibition (GI)” value is “Active”.
The same measure, in the same setting: with `CCCn1cc(-c2ccc(O)cc2)c(=O)c2ccc(O)cc21` the entry was “Active”.
On the same count and under the same terms, with `CCn1cc(-c2ccc(O)cc2)c(=O)c2ccc(O)cc21` the entry was “Active”.

Values taken from ChEMBL document CHEMBL3351677, “Design and synthesis of azaisoflavone analogs as phytoestrogen mimetics” (Eur J Med Chem, 2014).
